Source: ChEMBL document CHEMBL1764975, “A new DNA gyrase inhibitor subclass of the cyclothialidine family based on a bicyclic dilactam-lactone scaffold. Synthesis and antibacterial properties” (J Med Chem, 2011)
In brackets after ≈: the same amount, converted by molar mass.

Columns and labels:
Staphylococcus aureus [1] = assay: (§1) Antimicrobial activity against Staphylococcus aureus Smith after 18 hrs by agar dilution method; assay type: functional
Method in brief: (§2)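 Agar dilution on Mueller-Hinton medium, inoculum 10⁴ CFU/spot; MIC is the minimum inhibitory concentration against the named strain.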

Staphylococcus aureus [2] = assay: Antimicrobial activity against Staphylococcus aureus Smith infected in iv dosed septicaemia Swiss albino mouse model after 4 days; assay type: functional; conditions: 96 h
Method in brief: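 Septicaemia model in mice infected with S. aureus Smith, compound given iv. In experiments with 0-1 survivors among 5-10 control mice, ED₅₀ (mg/kg) taken as lowest dose giving 3-5 survivors out of 5 infected mice.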

Escherichia coli [3] = assay: Inhibition of Escherichia coli DNA gyrase A2B2 complex after 30 mins by supercoiling assay
Staphylococcus aureus [4] = assay: Antimicrobial activity against multidrug-resistant Staphylococcus aureus after 18 hrs by agar dilution method; assay type: functional
Method in brief: (§3)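 Agar dilution on Mueller-Hinton agar, inoculum 10⁴ CFU/spot, against panels of multiresistant clinical strains (S. aureus 11, E. faecalis 16, E. faecium 23). MIC_50/90 in μg/mL taken as the minimum concentration inhibiting at least 50% or 90% of the strains tested.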

Enterococcus faecalis [5] = assay: Antimicrobial activity against multidrug-resistant Enterococcus faecalis after 18 hrs by agar dilution method; assay type: functional; method in brief: as §3
Enterococcus faecium = assay: Antimicrobial activity against multidrug-resistant Enterococcus faecium after 18 hrs by agar dilution method; assay type: functional; method in brief: as §3
[6] = Octanol-water partition coefficient, log D of the compound at pH 7.4 by shake-flask method; assay type: physicochemical
Method in brief: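 Octanol/water partition measured by shake-flask at pH 7.4.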

Staphylococcus aureus [7] = assay: Antimicrobial activity against Staphylococcus aureus ATCC 25923 after 18 hrs by agar dilution method; assay type: functional; conditions: ATCC 25923, 18 h; method in brief: as §2
[8] = test system: Staphylococcus epidermidis; assay: Antimicrobial activity against Staphylococcus epidermidis 16/2 after 18 hrs by agar dilution method; assay type: functional; conditions: 16/2, 18 h; method in brief: as §2
Enterococcus faecalis [9] = assay: Antimicrobial activity against Enterococcus faecalis 6 after 18 hrs by agar dilution method; conditions: Enterococcus faecalis, 6, 18 h
Escherichia coli [10] = assay: Antimicrobial activity against Escherichia coli 25922 after 18 hrs by agar dilution method; assay type: functional; conditions: Escherichia coli, 25922, 18 h; method in brief: as §2
Streptococcus pyogenes = assay: Antimicrobial activity against Streptococcus pyogenes b15 after 18 hrs by agar dilution method; assay type: functional; conditions: b15, 18 h; method in brief: as §2
Staphylococcus aureus [11] = assay: as §1; assay type: functional; method in brief: as §2; remark: listed apart in the source
[12] = test system: Stenotrophomonas maltophilia; assay: Antimicrobial activity against Xanthomonas maltophilia IAC 739 after 18 hrs by agar dilution method; assay type: functional; conditions: IAC 739, 18 h; method in brief: as §2

Compound	MIC (Staphylococcus aureus [1]) [µg/mL]	ED50 (Staphylococcus aureus [2]) [mg/kg]	MNEC (Escherichia coli [3]) [µg/mL]	further results
COc1cc(O)c2c(c1Br)C(=O)OCCN(C(=O)C(C)(C)C)CC(=O)N[C@H](c1nc(C)no1)CSC2	0.5 (≈ 0.854 µM)	> 12	0.05	
C[C@@H](O)[C@H]1C(=O)N2C(C(=O)O)=C(SCCNC=N)C[C@H]12 [IMIPENEM ANHYDROUS]				MIC50 (Staphylococcus aureus [4]): 32 µg/mL (≈ 107 µM); MIC90 (Staphylococcus aureus [4]): 64 µg/mL (≈ 214 µM); MIC50 (Enterococcus faecalis [5]): 2 µg/mL (≈ 6.68 µM); MIC90 (Enterococcus faecalis [5]): 2 µg/mL (≈ 6.68 µM); MIC50 (Enterococcus faecium): 64 µg/mL (≈ 214 µM); MIC90 (Enterococcus faecium): > 64 µg/mL
COc1cc(O)c2c(c1Br)C(=O)OCC(=O)NCC(=O)N[C@H](c1nc(CN)no1)CSC2.Cl	32		0.1	
COc1cc(O)c2c(c1Br)C(=O)OCCN(C(=O)[C@@H](N)CC(C)C)CC(=O)N[C@H](c1nc(C)no1)CSC2.Cl	16		0.1	
COc1cc(O)c2c(c1Br)C(=O)OCCN(C)CC(=O)N[C@H](c1nc(C)no1)CSC2.Cl	1	> 25	0.05	
COc1cc(O)c2c(c1Br)C(=O)OCC(=O)NCC(=S)N[C@H](c1nc(CN)no1)CSC2.Cl	1	> 12	0.05	
COc1cc(O)c2c(c1C)C(=O)OCC(=O)NCC(=O)N[C@H](c1nc(C)no1)CSC2	8 (≈ 17.8 µM)	> 25	0.01	logD [6]: 1.05; MIC (Staphylococcus aureus [7]): 32 µg/mL (≈ 71 µM); MIC [8]: 1 µg/mL (≈ 2.22 µM); MIC (Enterococcus faecalis [9]): 8 µg/mL (≈ 17.8 µM); MIC (Escherichia coli [10]): > 64 µg/mL; MIC (Streptococcus pyogenes): 2 µg/mL (≈ 4.44 µM); MIC (Staphylococcus aureus [11]): 8 µg/mL (≈ 17.8 µM); MIC [12]: > 64 µg/mL
COc1cc(O)c2c(c1Br)C(=O)OCC(=O)N(C)CC(=S)N[C@H](c1nc(C)no1)CSC2	0.5 (≈ 0.917 µM)		0.05	
COC(=O)[C@@H]1CSCc2c(O)cc(OC)c(C)c2C(=O)OCCCC/C(S)=N/1			0.01	
CN[C@H](CC(C)C)C(=O)N[C@H]1C(=O)N[C@@H](CC(N)=O)C(=O)N[C@H]2C(=O)N[C@H]3C(=O)N[C@H](C(=O)N[C@H](C(=O)O)c4cc(O)cc(O)c4-c4cc3ccc4O)[C@H](O)c3ccc(c(Cl)c3)Oc3cc2cc(c3O[C@@H]2O[C@H](CO)[C@@H](O)[C@H](O)[C@H]2O[C@H]2C[C@](C)(N)[C@H](O)[C@H](C)O2)Oc2ccc(cc2Cl)[C@H]1O [VANCOMYCIN]		1.5		MIC (Escherichia coli [10]): > 64 µg/mL; MIC50 (Staphylococcus aureus [4]): 2 µg/mL (≈ 1.38 µM); MIC90 (Staphylococcus aureus [4]): 4 µg/mL (≈ 2.76 µM); MIC (Streptococcus pyogenes): 1 µg/mL (≈ 0.69 µM); MIC50 (Enterococcus faecalis [5]): 2 µg/mL (≈ 1.38 µM); MIC90 (Enterococcus faecalis [5]): 256 µg/mL (≈ 177 µM); MIC50 (Enterococcus faecium): 256 µg/mL (≈ 177 µM); MIC90 (Enterococcus faecium): > 256 µg/mL; MIC [12]: > 64 µg/mL
CO[C@@H]1[C@@H](OC(N)=O)[C@@H](O)[C@H](Oc2ccc3c(O)c(NC(=O)c4ccc(O)c(CC=C(C)C)c4)c(=O)oc3c2C)OC1(C)C [NOVOBIOCIN]		3		MIC (Staphylococcus aureus [7]): 0.25 µg/mL (≈ 0.408 µM); MIC [8]: 0.25 µg/mL (≈ 0.408 µM); MIC (Enterococcus faecalis [9]): 4 µg/mL (≈ 6.53 µM); MIC (Escherichia coli [10]): > 64 µg/mL; MIC (Streptococcus pyogenes): 1 µg/mL (≈ 1.63 µM); MIC (Staphylococcus aureus [11]): 0.12 µg/mL (≈ 0.196 µM); MIC [12]: > 64 µg/mL
COc1cc(O)c2c(c1Cl)C(=O)OCCCCC(=O)N[C@H](c1nc(C)no1)CSC2	0.25 (≈ 0.548 µM)	> 25	0.005	
COc1cc(O)c2c(c1Br)C(=O)OCC(=O)NCC(=O)N[C@H](c1nc(C3CC3)no1)CSC2	2 (≈ 3.69 µM)	6	0.02	
COCc1noc([C@@H]2CSCc3c(O)cc(OC)c(Br)c3C(=O)OCC(=O)NCC(=O)N2)n1	8 (≈ 14.7 µM)		0.05	
COc1cccc(OC)c1C(=O)N[C@@H]1C(=O)N2[C@@H]1SC(C)(C)[C@@H]2C(=O)O [METHICILLIN]				MIC50 (Staphylococcus aureus [4]): 256 µg/mL (≈ 673 µM); MIC90 (Staphylococcus aureus [4]): > 256 µg/mL
COc1cc(O)c2c(c1Br)C(=O)OCCN(C(C)=O)CC(=O)N[C@H](c1nc(C)no1)CSC2	16 (≈ 29.4 µM)		0.01	
COc1cc(O)c2c(c1Br)C(=O)O[C@H](C)C(=O)NCC(=S)N[C@H](c1nc(C)no1)CSC2	0.5 (≈ 0.917 µM)	> 12.5	0.2	
COc1cc(O)c2c(c1Br)C(=O)OCCN(C(=O)[C@H](C)N)CC(=O)N[C@H](c1nc(C)no1)CSC2.Cl	> 64		0.1	
COc1cc(O)c2c(c1Cl)C(=O)OCC(=O)NCC(=O)N[C@H](c1nc(C)no1)CSC2	8 (≈ 17 µM)	25	0.02	
COc1cc(O)c2c(c1C)C(=O)OCCCCC(=S)N[C@H](c1nc(CO)no1)CSC2	0.25 (≈ 0.535 µM)	25	0.001	
COc1cc(O)c2c(c1Br)C(=O)OCCNCC(=S)N[C@H](c1nc(C)no1)CSC2.Cl	0.5	> 25	0.1	
COc1cc(O)c2c(c1C)C(=O)O[C@H](CO)CCCC(=S)N[C@H](c1nc(CO)no1)CSC2	10 (≈ 20.1 µM)		0.01	
COc1cc(O)c2c(c1Br)C(=O)OCC(=S)NCC(=S)N[C@H](c1nc(C)no1)CSC2	1 (≈ 1.83 µM)		0.2	
